Six compounds from ChEMBL document CHEMBL3779834, “Prenylated Acylphloroglucinols with Leishmanicidal Activity from the Fern Elaphoglossum lindbergii” (J Nat Prod, 2016) can be followed below.

Structures are written as SMILES.

In one test the test system is Leishmania amazonensis. Put plainly: Leshmanicidal activity against promastigote stage of Leishmania amazonensis clone 1 AML MHOM/BR/76/LTB-012 after 72 hrs by XTT-based microplate reader analysis. The format is functional, organism-based. The conditions noted are these: clone 1 AML MHOM/BR/76/LTB-012, 72 h. The method in brief:
(§1)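 Log-phase promastigotes, grown at 26 °C in Schneider's insect medium (pH 6.8) with 10% heat-inactivated FBS, seeded at 1 × 10^6 parasites/mL. Test substances in DMSO at 0.75−100 μg/mL, 72 h at 26 °C. XTT (1 mg/mL) with PMS (0.06 mg/mL) added, further 4 h at 26 °C, OD read at 450 nm. DMSO 1% negative, amphotericin B 0.5 μg/mL positive control. IC50 = 50% viability decrease, mean ± standard error.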

Another test relates to Leishmania braziliensis. Put plainly: Leshmanicidal activity against promastigote stage of Leishmania braziliensis strand M2904 C192 RJA after 72 hrs by XTT-based microplate reader analysis. The class given is functional, organism-based. In a few lines: as §1

Consider `CCCCCC(=O)C1=C(O)[C@@](C)(CC=C(C)C)C(O)=C(Cc2c(O)c(CC=C(C)C)c(OC)c(C(=O)CCCCC)c2O)C1=O`, for which the results for the concentration for half-maximal inhibition (IC50) in the test with Leishmania amazonensis and with Leishmania braziliensis were 151 µM and 66.5 µM, respectively.

Take `CCCCCC(=O)C1=C(O)[C@@](C)(CC=C(C)C)C(O)=C(Cc2c(O)c3c(c(C(=O)CCC)c2O)OC(C)(C)C=C3)C1=O`: the figures for the IC50 in the test on Leishmania amazonensis and in the test with Leishmania braziliensis were 52.4 µM and 29.9 µM, respectively.

As to `CCCCCC(=O)C1=C(O)[C@@](C)(CC=C(C)C)C(O)=C(Cc2c(O)c(CC3=C(O)[C@](C)(CC=C(C)C)C(O)=C(C(=O)CCCCC)C3=O)c(O)c(C(=O)CCC)c2O)C1=O`, the IC50 in the test with Leishmania amazonensis and in the test with Leishmania braziliensis was more than 100 µg/mL in each case.

Consider `CCCC(=O)C1=C(O)[C@@](C)(CC=C(C)C)C(O)=C(Cc2c(O)c3c(c(C(=O)CCC)c2O)OC(C)(C)C=C3)C1=O`, for which the IC50 amounted to 16.3 µM in the test on Leishmania amazonensis and 13.6 µM with Leishmania braziliensis.

Regarding `C[C@@H]1[C@H](O)[C@@H](C)/C=C/C=C/C=C/C=C/C=C/C=C/C=C/[C@H](O[C@@H]2O[C@H](C)[C@@H](O)[C@H](N)[C@@H]2O)C[C@@H]2O[C@](O)(C[C@@H](O)C[C@@H](O)[C@H](O)CC[C@@H](O)C[C@@H](O)CC(=O)O[C@H]1C)C[C@H](O)[C@H]2C(=O)O` [AMPHOTERICIN B], the IC50 in the test on Leishmania amazonensis was determined as 0.11 µM; with Leishmania braziliensis, 0.12 µM.

For `CCCCCC(=O)c1c(O)c(CC2=C(O)[C@](C)(CC=C(C)C)C(O)=C(C(=O)CCC)C2=O)c(O)c(CC2=C(O)[C@](C)(CC=C(C)C)C(O)=C(C(=O)CCC)C2=O)c1O`, the IC50 is more than 100 µg/mL in the test with Leishmania amazonensis and 87.7 µM in the test with Leishmania braziliensis.
